Published values pooled from the literature.
Protocols differ between the studies behind these lines.
Cell line: Vero
Read-out: cell growth or viability

Cc1ccc(-c2csc(Nc3ccc4c(O)ncnc4c3)n2)cc1 — IC50 (MTT): > 50 µM
Nc1ccc(-c2nc3cnccn3c2NC2CCCCC2)cc1 — IC50 (MTT; 48 h): 75 µM
CO[C@H]1/C=C/O[C@@]2(C)Oc3c(C)c(O)c4c(O)c(c(/C=N/N5CCN(C)CC5)c(O)c4c3C2=O)NC(=O)/C(C)=C\C=C\[C@H](C)[C@H](O)[C@@H](C)[C@@H](O)[C@@H](C)[C@H](OC(C)=O)[C@@H]1C — IC50 (MTT; 48 h): > 1000 µg/mL
Cc1cc(=O)[nH]n1C(=O)c1ccc(-n2c(C)ccc2C)cc1 — IC50 (MTT; 72 h): 202 µM
COc1ccc(-c2csc(Nc3ccc4c(O)ncnc4c3)n2)cc1 — IC50 (MTT): > 50 µM
Nc1nc(N)c(CNCCc2cccc(F)c2)c(C2CCCCC2)n1 — IC50 (SRB): 25 µM
Cc1ccc(C)n1-c1ccc(-c2nnc(-c3ccccc3Cl)[nH]2)cc1 — IC50 (MTT; 72 h): 222 µM
CN(C)c1ccc(-c2nc3cnccn3c2N)cc1 — IC50 (MTT; 48 h): 91 µM
NC1=NN(c2ccc([N+](=O)[O-])cc2[N+](=O)[O-])C(=O)C1=NNc1ccc(N=Nc2ccccc2)cc1 — IC50: 45.1 µM
CC1(C)N=C(N)N=C(N)N1c1ccc(Cl)cc1 — IC50 (SRB): > 100 µM
Oc1ccc(-c2csc(Nc3ccc4c(O)ncnc4c3)n2)cc1 — IC50 (MTT): > 50 µM
COc1cccc2c1C(=O)c1c(O)c3c(c(O)c1C2=O)C[C@@](O)(C(=O)CO)C[C@@H]3O[C@H]1C[C@H](N)[C@H](O)[C@H](C)O1 — IC50 (MTT; 48 h): 14 µM
NC1=NN(c2ccccc2)C(=O)C1=NNc1ccc(N=Nc2ccccc2)cc1 — IC50: 44.6 µM
Oc1ncnc2cc(Nc3nc(-c4ccc(Cl)cc4)cs3)ccc12 — IC50 (MTT): > 50 µM
O=c1[nH]cc(F)c(=O)[nH]1 — IC50 (MTT; 72 h): 5.19 µM
COc1ccc(CCNCc2c(N)nc(N)nc2C2CCCCC2)cc1 — IC50 (SRB): 21 µM
CC(C)(C)Nc1c(-c2ccccc2[N+](=O)[O-])nc2cnccn12 — IC50 (MTT; 48 h): > 100 µM
Nc1nc(N)c(CNCCc2cccc(Cl)c2)c(C2CCCCC2)n1 — IC50 (SRB): 23 µM
COc1cc(OC)cc(-c2ccc(C(=O)NCc3c4c(c(C)[nH]c3=O)CCCC4)cc2)c1 — IC50 (MTT; 72 h): > 50 µg/mL
NNC(=O)c1ccncc1 — IC50 (MTT; 72 h): > 450 µM
COc1ccc(CCNCc2c(N)nc(N)nc2-c2ccccc2)cc1 — IC50 (SRB): > 100 µM
CC(C)(C)Nc1c(-c2ccccc2[N+](=O)[O-])nc2ccccn12 — IC50 (MTT; 48 h): 78 µM
Cc1ccc(C)n1-c1ccc(-c2nnc(-c3ccc(Br)cc3)[nH]2)cc1 — IC50 (MTT; 72 h): 231 µM
Nc1ccc(-c2nc3ccccn3c2NC2CCCCC2)cc1 — IC50 (MTT; 48 h): 90 µM
COc1ccccc1CCNCc1c(N)nc(N)nc1-c1ccccc1 — IC50 (SRB): > 100 µM
CC(C)(C)Nc1c(-c2ccc([N+](=O)[O-])cc2)nc2cnccn12 — IC50 (MTT; 48 h): 80 µM
Nc1nc(N)c(CNCCc2ccc(F)cc2)c(C2CCCCC2)n1 — IC50 (SRB): 22 µM
Cc1[nH]c(=O)c(CNC(=O)c2ccc([N+](=O)[O-])o2)c2c1CCCC2 — IC50 (MTT; 72 h): > 50 µg/mL
Oc1ncnc2cc(Nc3nc(-c4ccc(C(F)(F)F)cc4)cs3)ccc12 — IC50 (MTT): > 50 µM
Nc1ccc(-c2nc3ccccn3c2N)cc1 — IC50 (MTT; 48 h): 88 µM
Nc1ccc(-c2csc(Nc3ccc4c(O)ncnc4c3)n2)cc1 — IC50 (MTT): > 50 µM
COc1cccc(CCNCc2c(N)nc(N)nc2-c2ccccc2)c1 — IC50 (SRB): > 100 µM
